Rows were chosen to be rich in hits. Some 4.2% of all compounds tested hit in one or more screens of this group.
CTSL1 counter: counter-screen for PFM18AAP inhibitors: inhibitors of F. hepatica cathepsin L1. AID 1906. hit rate 0.49% among 300,000. inhibition, % at 5.96 µM. recombinant F. hepatica cathepsin L1, Z-Leu-Arg-MCA fluorescence;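 active means inhibition above the mean of all tested compounds plus 3 SD, set per screening campaign, cut at about 17% in these data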;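 further: 0% = plate median of test compound wells and 100% = 1 µM Z-Phe-Ala-diazomethylketone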
HDAC3 inhib: blocks human histone deacetylase 3. O15379. recombinant HDAC3, fluorogenic peptide/trypsin coupled, fluorescence. inhibition, % at 8.3 µM. hit rate 0.15% among 320,000. AID 2718; in the data active means inhibition above about 26%, passing the limit was not always enough
AHR activator: human AHR activation | AHR-responsive luciferase reporter cells, luminescence | activation, % at 5 µM | hit rate 2.5% among 320,000; in the data active means activation above about 47%;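 further: 0% = vehicle wells and 100% = reference agonist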
PfM18AAP inh: PfM18AAP enzyme inhibition; recombinant PfM18AAP, H-Glu-NHMec fluorogenic cleavage; inhibition, % at 7.35 µM; hit rate 1.2% among 290,000; AID 1822;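 active means inhibition above the campaign mean inhibition over all tested compounds plus 3 SD, cut at about 28% in these data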;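 further: 0% = plate median of test compound wells and 100% = 2 mM ZnCl2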
SENP1 FRET inh: blocks the human SENP1 SUMO protease catalytic domain. recombinant SENP1 catalytic domain, CyPet-SUMO1-YPet FRET cleavage. inhibition, % at 10 µM. hit rate 0.21% among 360,000;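 active means inhibition at least 30% at 10 µM, raw YFP signal under a set limit, fluorescence ratio 0.5 to 1.5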;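 further: 0% = enzyme with DMSO and 100% = no enzyme wells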
Target sequence (Q9P0U3 419-644 limits assumed): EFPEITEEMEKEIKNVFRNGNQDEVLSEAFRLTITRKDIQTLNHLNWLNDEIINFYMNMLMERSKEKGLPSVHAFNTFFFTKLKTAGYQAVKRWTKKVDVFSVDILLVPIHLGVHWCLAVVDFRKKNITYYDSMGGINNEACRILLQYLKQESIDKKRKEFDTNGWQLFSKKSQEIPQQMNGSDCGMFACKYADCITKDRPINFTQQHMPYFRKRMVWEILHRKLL
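Assay system: hSENP1 catalytic domain, recombinant. Amount: SENP1 enzyme, 20 pM final. Schedule: 50 min reaction, RT, dark. Technique: FRET, CFP and YFP emission. Control set: no-enzyme wells low, DMSO-plus-enzyme wells high control.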
FXN GAA850 act: increases GAA850 frataxin promoter reporter activity | activation, % at 6 µM | hit rate 0.56% among 360,000 | HEK293 lucGAA850 FXN promoter luciferase reporter, 24 h; percent of 10 µM SAHA response;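 active means activation above the average of all compounds screened plus 3 SD, cutoff fixed separately per campaign, cut at about 7.5% in these data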;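 further: 0% = DMSO wells and 100% = 10 µM SAHA wells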
* hit, by the source's call; x = no result shown.

SMILES	CTSL1 counter	HDAC3 inhib	AHR activator	PfM18AAP inh	SENP1 FRET inh	FXN GAA850 act
O=C(NCCC1=CCCCC1)Nc1ccc2nsnc2c1	24*	-4	10	6	-59	2
CCCCC1(C)NC(=S)N2N1C(=S)NC2(C)CCCC (centres undefined)	3	12	0	12	-1	0
C/C(=N\Nc1nc(C)cc(-c2ccccc2)n1)c1ccc(F)cc1	-2	-1	37	-10	0	3
CCc1nnc(N/N=C/c2cccs2)n1N	1	7	15	53*	1	2
CCc1cccc(N=c2c([N+](=O)[O-])nn(-c3ccc(Cl)cc3)n2O)c1	6	2	24	-2	4	1
Cn1c(C(=O)Nc2ccccc2)cc2sccc21	-2	1	56*	5	-14	5
COc1cc(-c2cc(=O)c3ccccc3o2)ccc1O	14	-1	77*	8	-8	6
Cc1cc(C)c2c(N)c(C(=O)Nc3nccs3)sc2n1	-1	-8	71*	11	-19	-3
COc1ccccc1NC(=O)c1nn(C)c(C(=O)Nc2ccccc2OC)c1[N+](=O)[O-]	-1	-1	59*	3	-1	1
CCCCN(C(=O)CSCC(=O)Nc1ccc(OC)cc1)c1c(N)n(CC(C)C)c(=O)[nH]c1=O	x	x	x	x	-39	0
COCCN1C(=O)N(c2ccc(OC)cc2)C(=O)C1CC(=O)Nc1cccc(F)c1 (centres undefined)	x	1	x	-7	0	0
CCCc1ccc(NC(=O)C2CCCN(c3cnccn3)C2)cc1 (centres undefined)	4	x	48*	-8	0	1
COc1ccccc1-n1cnc(N)c1C(=O)c1ccccc1	19*	6	3	-1	2	-4
CNC(=O)C1CC(=O)N(c2ccc(OCC(=O)Nc3ccc(F)cc3)cc2)C1 (centres undefined)	x	x	x	x	-1	0
Cc1cccc2c1nc(-c1ccccc1)n1cnnc21	0	15	29	3	2	1
CC1(C)CC(=O)C=C(Nc2ccc(Cl)c(Br)c2)C1	9	0	68*	4	-1	2
CCCCC[C@@H](C)N1C[C@H](COCc2ccccc2)Oc2cc(N3CCC[C@@H]3CO)ccc2S1(=O)=O	x	x	x	x	1	x
COc1ccccc1-c1nc(C#N)c(NCCCn2ccnc2)o1	0	-124	70*	1	1	2
Oc1cccc(/C=N/NC(=S)Nc2cccnc2)c1O	0	-8	10	16	15	5
COc1ccc(S(=O)(=O)Oc2c(OC)cc(C(=S)N3CCOCC3)cc2OC)cc1	0	0	0	28*	-1	0
COc1cc(/C=N/NC(=O)CSc2cc(C)c(Br)cc2C)ccc1O	5	0	6	-7	-2	0
CC1=CN(S(=O)(=O)c2ccc(C)cc2)C[C@@H]2[C@H]3CC[C@H](C3)[C@H]12	x	x	x	x	0	0
O=C(NCc1nnc2c(C(F)(F)F)cc(Cl)cn12)c1cccnc1	-2	1	14	-4	-4	-1
CN(Cc1ccccc1)C(=O)c1[nH]cnc1C(=O)N[C@@H](Cc1ccccc1)C(=O)OCc1ccccc1	4	33*	-4	-3	0	-2
COc1ccc(S(=O)(=O)CC(=O)c2cc3cc(Br)ccc3oc2=O)cc1	2	0	5	29*	-58	1
SMILES	CTSL1 counter	HDAC3 inhib	AHR activator	PfM18AAP inh	SENP1 FRET inh	FXN GAA850 act
NC(=S)N/N=C/c1cccc(Br)c1	12	-2	-2	7	2	0
C/C(=N\NC(=O)COc1ccccc1[N+](=O)[O-])c1cccs1	12	-1	57*	-8	1	5
NC(=O)C1(N2CCCCC2)CCN(C(=O)c2cccn3c(=O)c4cc(Cl)ccc4nc23)CC1	0	-11	26	-8	-24	2
COc1cc2c(cc1OC)[C@@H]1Cc3cc4c(cc3[C@H](C2)N1C)OCO4	2	34*	0	4	0	0
C/C(=N/Nc1ccc(C(=O)O)cc1)c1ccc(O)c(O)c1O	4	7	-7	52*	1	2
O=C(c1cn[nH]c1)c1cc(F)ccc1O	1	5	4	31*	-3	-1
Cc1nnc(N/N=C/c2c[nH]c3ccccc23)[nH]c1=O	5	12	16	29*	0	1
Oc1ccccc1C=NNc1nc2ccccc2s1	x	x	x	x	-50	3
Cc1ccc(-n2[nH]c3c4c(ccc3c2=O)C(=O)c2ccccc2C4=O)cc1	1	-2	0	-7	-1	0
Nc1c(-c2ccccc2)n[nH]c1-c1ccccc1	4	-9	134*	-4	1	6
CC(=O)Nc1cccc(NC(=O)CSc2ncc(C(=O)Nc3ccc(F)cc3)c(=O)n2C)c1	3	2	66*	x	-2	5
O=C(Nc1nc2nccc(-c3ccccc3)n2n1)C(Cl)(Cl)Cl	-1	3	54*	3	2	4
COc1cccc(N2CCN(c3nc(-c4ccccc4C)cc(=O)[nH]3)CC2)c1	x	-1	x	-13	2	2
Cc1ccc(NCC(=O)N/N=C/c2cc3ccccc3nc2Cl)cc1	3	-5	60*	0	-31	1
Cc1nc2cc(-c3sccc3-n3cccc3)nn2c(C)c1C	2	2	69*	-24	-2	5
COc1ccc(-c2cn[nH]c2-c2ccc(OCc3ccc([N+](=O)[O-])cc3)cc2O)cc1	1	1	51*	-10	2	-2
Brc1ccccc1OCCN1CCCC1	-3	1	4	x	0	1
CCCNC(=O)C1(C)CCCN(Cc2cc(-c3ccccc3)nn2C)C1 (centres undefined)	x	x	x	x	2	-2
Cc1ccc(CSCC(=O)Nc2ccc(F)cc2)cc1	-2	0	68*	-4	0	2
Cc1cc2nc(C(C)(C)C)c(Cc3cccc(F)c3)n2c(C)c1Br	x	x	x	x	-5	x
COc1ccc(OC)c(N2C(=O)CC(NNC(=O)c3ccc4c(c3)OCO4)C2=O)c1 (centres undefined)	x	-3	1	x	-1	-2
CC1CCN(C(=O)C2CCC(CNS(=O)(=O)c3ccc4c(c3)C(C)(C)C(=O)N4C)CC2)CC1 (centres undefined)	x	x	x	x	2	-1
C/C(=N\Nc1ccc(Cl)cc1)c1ccccn1	0	-2	68*	-26	1	4
Cc1ccsc1C1Nc2ccccc2-c2nc3ccccc3n21 (centres undefined)	2	-13	82*	3	-2	6
CCOc1ccc(NC(=S)Nc2cccc3ccccc23)cc1	-1	10	66*	10	-11	3
C[C@@H]1CN([C@H](C)CO)C(=O)CCCn2nncc2CO[C@@H]1CN(C)S(=O)(=O)c1cccc(F)c1	x	x	x	x	4	-1
Oc1[nH]c2ccccc2c1/C=N/c1nccs1	0	-3	53*	-3	-20	1
O=C(NC(=S)Nc1ccc2c(c1)OCO2)c1ccc(Cl)cc1	-3	x	53*	-10	-2	4
